From ChEMBL document CHEMBL1135406, “Distribution of furamidine analogues in tumor cells: influence of the number of positive charges” (J Med Chem, 2002)
pIC50: −log10 of the molar value.

System: B16
Assay: Drug concentration required to inhibit B16 cell growth by 50% after 72 hours of incubation
Assay type: functional, cell-based
Conditions: Mus musculus, B16, 72 h
How it was run: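 B16 murine melanoma cells grown in DMEM-glutaMAX with 10% FBS, penicillin and streptomycin, 37 °C, 5% CO2; harvested by trypsinization and plated 20 h before dosing. 2 × 10⁴ exponentially growing cells per well exposed to a range of drug concentrations for 72 h at 37 °C; MTS added for a further 3 h; absorbance read at 492 nm; IC50 = 50% growth inhibition.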

Row | SMILES | pIC50
1 | CN(C)CCC/N=C(\N)c1ccc(-c2ccc(-c3ccc(/C(N)=N/CCCN(C)C)cc3)o2)cc1 | 5.60
2 | N=C(N)c1ccc(-c2ccc(-c3nc4ccccc4[nH]3)o2)cc1 | 4.29
3 | c1cc(-c2ccc(-c3ccc(C4=NCCN4)cc3)o2)ccc1C1=NCCN1 | 5.96
4 | COc1ccc(-c2ccc(-c3ccc(C4=NCCN4)cc3)o2)cc1 | 5.77
5 | COc1ccc(-c2ccc(-c3ccc(C(=N)N)cc3)o2)cc1 | 5.46
6 | N=C(N)c1ccc2[nH]c(-c3ccc(-c4ccc(N)cc4)o3)nc2c1 | < 4.00
7 | c1ccc2[nH]c(-c3ccc(-c4ccc(C5=NCCN5)cc4)o3)nc2c1 | 5.07
8 | CN(C)CCCC(=O)Nc1ccc(-c2ccc(-c3ccc(NC(=O)CCCN(C)C)cc3)o2)cc1 | 5.64
9 | N=C(N)c1ccc(-c2ccc(-c3nc4cc(C(=N)N)ccc4[nH]3)o2)cc1 | 4.36
10 | CN(C)CCC/N=C(\N)c1ccc(-c2ccc(-c3nc4cc(/C(N)=N/CCCN(C)C)ccc4[nH]3)o2)cc1 | < 4.00
11 | N=C(N)c1ccc(-c2ccc(-c3ccc(C(=N)N)cc3)o2)cc1 [FURAMIDINE] | 5.04
